hERG rescue: hERG rescue from dofetilide block, primary screen, cell-based, CHO-hERG, FluxOR thallium flux, dofetilide IC70; Voltage-gated inwardly rectifying potassium channel KCNH2 (Homo sapiens), Q12809; dofetilide IC70 present; activation (rescue from dofetilide block), less the hit threshold, % at 10 µM; 310,000 compounds, 0.51% hits;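 active means activation above the mean of controls blocked by dofetilide plus 5 SD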;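 further: thallium influx through hERG after potassium depolarization seen as dye fluorescence rise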
KCNQ1 block: inhibitors of human KCNQ1 channel, primary screen, cell-based, thallium flux, high-throughput. CHO-K1 KCNQ1, FluxOR thallium flux fluorescence; active compounds read high. 310,000 compounds, 1.3% hits. B-score at 10 µM. Potassium voltage-gated channel subfamily KQT member 1 (Homo sapiens), P51787;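 active means compounds whose thallium flux B-score, printed positive for inhibition, exceeds three library SD while starting fluorescence stays within three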;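 further: channel opened by potassium depolarization with thallium stimulus after 20 min compound exposure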
Target sequence (P51787 whole entry, looked up): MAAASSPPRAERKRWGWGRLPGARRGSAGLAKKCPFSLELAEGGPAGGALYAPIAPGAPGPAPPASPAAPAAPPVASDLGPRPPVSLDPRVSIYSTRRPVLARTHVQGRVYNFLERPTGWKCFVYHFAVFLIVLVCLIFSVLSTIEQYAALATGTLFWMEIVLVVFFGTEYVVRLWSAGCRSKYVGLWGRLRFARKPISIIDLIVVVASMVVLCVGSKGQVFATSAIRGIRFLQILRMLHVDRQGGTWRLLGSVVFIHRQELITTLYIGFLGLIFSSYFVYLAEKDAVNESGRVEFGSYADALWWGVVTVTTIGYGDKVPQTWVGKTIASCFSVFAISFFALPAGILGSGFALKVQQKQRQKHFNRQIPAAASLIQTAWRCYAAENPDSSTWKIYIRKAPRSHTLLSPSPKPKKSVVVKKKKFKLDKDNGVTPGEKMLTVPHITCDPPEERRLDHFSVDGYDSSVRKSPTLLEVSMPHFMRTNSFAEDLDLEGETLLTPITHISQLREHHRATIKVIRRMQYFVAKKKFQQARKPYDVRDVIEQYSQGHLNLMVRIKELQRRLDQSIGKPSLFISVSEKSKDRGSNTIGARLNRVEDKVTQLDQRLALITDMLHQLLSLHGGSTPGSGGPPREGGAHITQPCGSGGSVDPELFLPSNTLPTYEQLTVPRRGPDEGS
Kir21 inh: inhibitors of mouse Kir2.1 inward-rectifier potassium channel. HEK293-Kir2.1, FluxOR thallium flux fluorescence; active compounds read low. B-score at 10 µM. 310,000 compounds, 0.85% hits. AID 1672, 2009;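 active means fluorescence ratio B-score at or below minus 3 SD of library scores, with starting-brightness B-score within 2 SD, cut at about -4.2 in these data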;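 further: channel flux triggered by added potassium and thallium sulfate stimulus; B-score of peak minus minimum fluorescence over baseline after thallium stimulus; more negative B-score means stronger Kir2.1 block with less thallium influx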
KCNK9 block: KCNK9 potassium channel inhibitors, primary screen, HEK293 cells, thallium flux; Potassium channel subfamily K member 9 (Homo sapiens), Q9NPC2; FluxOR thallium flux fluorescence; active compounds read low; B-score at 10 µM; 310,000 compounds, 1.2% hits; AID 488922, 2010;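 active means ratio B-score over 3 SD below the library mean, with starting fluorescence within 5 SD of its mean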;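 further: negative B-score means less thallium flux so channel inhibition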
KCNK3 block: human KCNK3 channel inhibitors, primary screen, CHO cells, FluxOR thallium flux, B-score; Potassium channel subfamily K member 3 (Homo sapiens), O14649; FluxOR fluorescence; active compounds read low; B-score at 10 µM; 340,000 compounds, 0.84% hits;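 active means B-score under library mean minus 4 SD, starting fluorescence ratio at most library mean plus 5 SD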;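 further: more negative B-score means stronger inhibition of thallium flux through KCNK3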
KCNQ1 act: potentiators or activators of KCNQ1 channel, primary screen, cell-based, thallium flux, high-throughput; 310,000 compounds, 0.35% hits; CHO-K1 KCNQ1, thallium flux FluxOR fluorescence; active compounds read high; B-score at 10 µM; Potassium voltage-gated channel subfamily KQT member 1 (Homo sapiens), P51787; AID 2648, 2010;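 active means fluorescence ratio B-score, a plate-corrected score, at least three library SD, with initial intensity B-score within 5 SD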
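Assay system: CHO-K1 cells stably expressing KCNQ1. Medium: assay buffer for compound exposure, DMSO matched across wells. Timing: 37 °C overnight plating, 90-min dark dye load, 20-min compound pretreatment. Signal: kinetic FluxOR fluorescence, 10 s baseline plus 110 s post-stimulus.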
KCNK9 block conf: KCNK9 potassium channel inhibitors, confirmation, HEK293 cells, thallium flux, duplicate; shares compounds with KCNK9 block; inhibition, % at 10 µM; FluxOR thallium flux fluorescence; 4,900 compounds, 43% hits;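 active means thallium signal inhibited by more than 5 SD of the compound-free buffer control wells, on both duplicate plates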;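 further: 0% = assay buffer control wells without compound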
Kir2-1 spec: mouse Kir2.1 channel inhibition, confirmation, selectivity assay for KCNK9 modulator project, cell-based, HEK293, thallium flux; 4,900 compounds, 4% hits; shares compounds with KCNK9 block; inhibition, % at 10 µM; Kir2.1 cells, FluxOR thallium flux fluorescence; AID 492993, 2010;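 active means thallium signal drop more than 5 SD beyond the mean of the no-compound control wells, seen in both duplicate plates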;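 further: signal is fluorescence rise after thallium addition divided by baseline fluorescence; plate controls were assay buffer only for no effect and full block by chlorpromazine control for full effect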
HEK293 Tl ctr: thallium flux in non-induced HEK293 cells, confirmation, counter-screen for KCNK9 inhibitor project, cell-based, second counter screen, non-induced KCNK9-HEK293; 4,900 compounds, 40% hits; shares compounds with KCNK9 block; inhibition, % at 10 µM; FluxOR thallium flux; AID 492997, 2010;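 active means thallium signal drop beyond 5 SD of the untreated control mean, on both duplicate plates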;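 further: plate controls were buffer only IC0 wells for no effect and SID17386958 at its maximal inhibitory level for full effect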
* marks the source's active call; other numbers are inactive results. Rows were chosen to be rich in hits. Some 3.7% of all compounds tested hit in one or more screens of this group.

How did CCn1c(SCC(=O)Nc2nc3ccccc3s2)nc2c(c1=O)SC(C)C2 (stereo not drawn) do in these assays?
hERG rescue: -6.9; KCNQ1 block: inactive; Kir21 inh: 1.95; KCNK9 block: inactive; KCNQ1 act: inactive

What do the screens show for `Clc1nssc1=Nc1ccc(Br)cc1`?
hERG rescue: -10.0; KCNQ1 block: inactive; Kir21 inh: -1.08; KCNK9 block: inactive; KCNK3 block: inactive; KCNQ1 act: inactive

Results for CCOC(=O)/C(=C/C1=CC(=C/N(C)C)/C(=O)O1)C(C)=O ?
hERG rescue: -22.9; KCNQ1 block: inactive; Kir21 inh: -9.48; KCNK9 block: inactive; KCNK3 block: inactive; KCNQ1 act: inactive

What do the screens show for `O=C(C1CC(c2cccc(Br)c2)=NO1)N1CCc2ccccc2C1` (stereo not drawn)?
hERG rescue: -8.8; KCNQ1 block: inactive; Kir21 inh: -1.08; KCNK9 block: inactive; KCNK3 block: inactive; KCNQ1 act: inactive; KCNK9 block conf: inactive; Kir2-1 spec: inactive; HEK293 Tl ctr: inactive

What do the screens show for `CCn1cc(C(=O)NCc2ccc3c(c2)OCO3)c(=O)c2cc(F)c(N3CCN(C(=O)c4ccco4)CC3)cc21`?
hERG rescue: -8.8; KCNQ1 block: inactive; Kir21 inh: 0.31; KCNK9 block: inactive; KCNK3 block: inactive; KCNQ1 act: inactive

Results for Cc1cc(C)c2nc(NNC(=O)c3ccc(S(=O)(=O)N4CCCC(C)C4)cc3)sc2c1 (stereo not drawn) ?
hERG rescue: -12.2; KCNQ1 block: inactive; Kir21 inh: -0.39; KCNK9 block: inactive; KCNK3 block: inactive; KCNQ1 act: inactive; KCNK9 block conf: inactive; Kir2-1 spec: inactive; HEK293 Tl ctr: inactive

How did Cc1onc(-c2c(Cl)cccc2Cl)c1C(=O)c1ccc(F)cc1 do in these assays?
hERG rescue: -7.9; KCNQ1 block: inactive; Kir21 inh: -2.2; KCNK9 block: inactive; KCNK3 block: inactive; KCNQ1 act: inactive

Results for COc1cccc(C=Nc2ccc(N3CCOCC3)cc2)c1O ?
hERG rescue: 0.0; KCNQ1 block: inactive; Kir21 inh: -0.04; KCNK9 block: inactive; KCNK3 block: inactive; KCNQ1 act: inactive

Results for Cc1cc(C)cc(NC(=O)CN2CCCN(S(=O)(=O)c3ccc(Br)s3)CC2)c1 ?
hERG rescue: -18.8; KCNQ1 block: inactive; Kir21 inh: -0.69; KCNK9 block: -16.2*; KCNK3 block: -9.98*; KCNQ1 act: inactive; KCNK9 block conf: 69.5%*; Kir2-1 spec: inactive; HEK293 Tl ctr: 45.5%*

Results for COc1cccc(/C(C#N)=C/c2c(-c3ccc(Cl)cc3)nc3c(C)cccn23)c1 ?
hERG rescue: -5.9; KCNQ1 block: 8*; Kir21 inh: 1.05; KCNK9 block: -8.91*; KCNK3 block: inactive; KCNQ1 act: inactive; KCNK9 block conf: 58.0%*; Kir2-1 spec: inactive; HEK293 Tl ctr: 38.0%*

Screening results as filed in PubChem.
